Experiments:
Assay type in all cases: functional
Malme-3M = assay: Growth inhibition of human MALME-3M cells at 10 uM after 48 hrs by coulter counter analysis; details: read-out: GI
Method in brief: (§1)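 Single-dose NCI 60-line panel screen of test compounds. Cells grown in RPMI 1640 with 10% FBS. Compounds dissolved in DMSO, then diluted in phosphate buffer saline (final DMSO below 1%). Wells run in duplicate at 6 × 10⁴ cells/ml. Controls held PBS and DMSO at matching dilutions. Incubation 48 h at 37 °C under humidified 5% CO2. Cells diluted tenfold in saline and counted by Coulter counter. Percent growth inhibition taken from mean-graph of treated-cell growth.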

NCI-H322M = assay: Growth inhibition of human NCI-H322M cells at 10 uM after 48 hrs by coulter counter analysis; details: read-out: GI; method in brief: as §1
HOP-62 = assay: Growth inhibition of human HOP62 cells at 10 uM after 48 hrs by coulter counter analysis; details: HOP-62, 48 h, read-out: GI; method in brief: as §1
HT-29 = assay: Growth inhibition of human HT-29 cells at 10 uM after 48 hrs by coulter counter analysis; details: HT-29, 48 h, read-out: GI; method in brief: as §1
NCI-H226 = assay: Growth inhibition of human NCI-H226 cells at 10 uM after 48 hrs by coulter counter analysis; details: NCI-H226, 48 h, read-out: GI; method in brief: as §1
SW-620 = assay: Growth inhibition of human SW620 cells at 10 uM after 48 hrs by coulter counter analysis; details: SW-620, 48 h, read-out: GI
Method in brief: (§2)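 Single-dose screen in the NCI 60 cell line panel. Cells grown in RPMI 1640 with 10% FBS. Compounds dissolved in DMSO and diluted in phosphate buffered saline, final DMSO under 1%. Duplicate wells seeded from culture at 6 × 10⁴ cells/ml. Incubated 48 h at 37 °C, humidified, 5% CO2. Cells diluted tenfold in saline and Coulter-counted. Percent growth inhibition computed against PBS/DMSO controls.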

MDA-MB-435 = assay: Growth inhibition of human MDA-MB-435 cells at 10 uM after 48 hrs by coulter counter analysis; details: MDA-MB-435, 48 h, read-out: GI; method in brief: as §1
OVCAR-4 = assay: Growth inhibition of human OVCAR4 cells at 10 uM after 48 hrs by coulter counter analysis; details: OVCAR-4, 48 h, read-out: GI; method in brief: as §1
RXF 393 = assay: Growth inhibition of human RXF393 cells at 10 uM after 48 hrs by coulter counter analysis; details: RXF 393, 48 h, read-out: GI; method in brief: as §1
IGROV-1 = assay: Growth inhibition of human IGROV1 cells at 10 uM after 48 hrs by coulter counter analysis; details: IGROV-1, 48 h, read-out: GI; method in brief: as §1
HCT-15 = assay: Growth inhibition of human HCT15 cells at 10 uM after 48 hrs by coulter counter analysis; details: HCT-15, 48 h, read-out: GI; method in brief: as §1
786-0 = assay: Growth inhibition of human 786-0 cells at 10 uM after 48 hrs by coulter counter analysis; details: 786-0, 48 h, read-out: GI; method in brief: as §1
HCC 2998 = assay: Growth inhibition of human HCC2998 cells at 10 uM after 48 hrs by coulter counter analysis; details: HCC 2998, 48 h, read-out: GI; method in brief: as §1
SN12C = assay: Growth inhibition of human SN12C cells at 10 uM after 48 hrs by coulter counter analysis; details: read-out: GI; method in brief: as §1
A498 = assay: Growth inhibition of human A498 cells at 10 uM after 48 hrs by coulter counter analysis; details: A498, 48 h, read-out: GI; method in brief: as §1
CAKI-1 = assay: Growth inhibition of human Caki1 cells at 10 uM after 48 hrs by coulter counter analysis; details: CAKI-1, 48 h, read-out: GI; method in brief: as §1
MDA-MB-468 = assay: Growth inhibition of human MDA-MB-468 cells at 10 uM after 48 hrs by coulter counter analysis; details: MDA-MB-468, 48 h, read-out: GI; method in brief: as §1
OVCAR-5 = assay: Growth inhibition of human OVCAR5 cells at 10 uM after 48 hrs by coulter counter analysis; details: OVCAR-5, 48 h, read-out: GI; method in brief: as §1
LOX IMVI = assay: Growth inhibition of human LOXIMVI cells at 10 uM after 48 hrs by coulter counter analysis; details: read-out: GI; method in brief: as §1
T47D = assay: Growth inhibition of human T47D cells at 10 uM after 48 hrs by coulter counter analysis; details: read-out: GI; method in brief: as §2
NCI-H23 = assay: Growth inhibition of human NCI-H23 cells at 10 uM after 48 hrs by coulter counter analysis; details: NCI-H23, 48 h, read-out: GI; method in brief: as §1
RPMI-8226 = assay: Growth inhibition of human RPMI8226 cells at 10 uM after 48 hrs by coulter counter analysis; details: RPMI-8226, 48 h, read-out: GI; method in brief: as §1
MDA-MB-231 = assay: Growth inhibition of human MDA-MB-231 cells at 10 uM after 48 hrs by coulter counter analysis; details: MDA-MB-231, 48 h, read-out: GI; method in brief: as §1
K562 = assay: Growth inhibition of human K562 cells at 10 uM after 48 hrs by coulter counter analysis; details: K562, 48 h, read-out: GI; method in brief: as §1
SF-268 = assay: Growth inhibition of human SF268 cells at 10 uM after 48 hrs by coulter counter analysis; details: SF-268, 48 h, read-out: GI; method in brief: as §1
SK-MEL-28 = assay: Growth inhibition of human SK-MEL-28 cells at 10 uM after 48 hrs by coulter counter analysis; details: SK-MEL-28, 48 h, read-out: GI; method in brief: as §1
PC-3 = assay: Growth inhibition of human PC3 cells at 10 uM after 48 hrs by coulter counter analysis; details: PC-3, 48 h, read-out: GI; method in brief: as §1
OVCAR-8 = assay: Growth inhibition of human OVCAR8 cells at 10 uM after 48 hrs by coulter counter analysis; details: OVCAR-8, 48 h, read-out: GI; method in brief: as §1
[1] = Growth inhibition of human Hs 578T cells at 10 uM after 48 hrs by coulter counter analysis; details: read-out: GI; method in brief: as §1
BT-549 = assay: Growth inhibition of human BT549 cells at 10 uM after 48 hrs by coulter counter analysis; details: BT-549, 48 h, read-out: GI; method in brief: as §1
UACC-62 = assay: Growth inhibition of human UACC62 cells at 10 uM after 48 hrs by coulter counter analysis; details: UACC-62, 48 h, read-out: GI; method in brief: as §2
SF-539 = assay: Growth inhibition of human SF539 cells at 10 uM after 48 hrs by coulter counter analysis; details: SF-539, 48 h, read-out: GI; method in brief: as §1
UO-31 = assay: Growth inhibition of human UO31 cells at 10 uM after 48 hrs by coulter counter analysis; details: UO-31, 48 h, read-out: GI; method in brief: as §2
SK-MEL-5 = assay: Growth inhibition of human SK-MEL-5 cells at 10 uM after 48 hrs by coulter counter analysis; details: SK-MEL-5, 48 h, read-out: GI; method in brief: as §1
CCRF-CEM = assay: Growth inhibition of human CCRF-CEM cells at 10 uM after 48 hrs by coulter counter analysis; details: read-out: GI; method in brief: as §1

SMILES	inhibition of growth at 10 µM (Malme-3M)	inhibition of growth at 10 µM (NCI-H322M)	inhibition of growth at 10 µM (HOP-62)	inhibition of growth at 10 µM (HT-29)	inhibition of growth at 10 µM (NCI-H226)	inhibition of growth at 10 µM (SW-620)	inhibition of growth at 10 µM (MDA-MB-435)	inhibition of growth at 10 µM (OVCAR-4)	inhibition of growth at 10 µM (RXF 393)	inhibition of growth at 10 µM (IGROV-1)	inhibition of growth at 10 µM (HCT-15)	inhibition of growth at 10 µM (786-0)	inhibition of growth at 10 µM (HCC 2998)	inhibition of growth at 10 µM (SN12C)	inhibition of growth at 10 µM (A498)	inhibition of growth at 10 µM (CAKI-1)	inhibition of growth at 10 µM (OVCAR-5)	inhibition of growth at 10 µM (LOX IMVI)	inhibition of growth at 10 µM (T47D)	inhibition of growth at 10 µM (NCI-H23)	further results
Cc1cnc(NC(=O)CCN2CCN(c3ccccc3)CC2)s1	< 10%	< 10%	< 10%	< 10%	< 10%	< 10%	< 10%	< 10%	< 10%	< 10%	< 10%	< 10%	< 10%	< 10%	< 10%	< 10%	< 10%	< 10%	< 10%	< 10%	inhibition of growth at 10 µM (MDA-MB-468): < 10%; inhibition of growth at 10 µM (RPMI-8226): < 10%; inhibition of growth at 10 µM (MDA-MB-231): < 10%; inhibition of growth at 10 µM (K562): < 10%; inhibition of growth at 10 µM (SF-268): < 10%; inhibition of growth at 10 µM (SK-MEL-28): < 10%; inhibition of growth at 10 µM (PC-3): < 10%; inhibition of growth at 10 µM (OVCAR-8): < 10%; inhibition of growth at 10 µM [1]: < 10%; inhibition of growth at 10 µM (BT-549): < 10%; inhibition of growth at 10 µM (UACC-62): < 10%; inhibition of growth at 10 µM (SF-539): < 10%; inhibition of growth at 10 µM (UO-31): 12.8%; inhibition of growth at 10 µM (SK-MEL-5): < 10%
CCOC(=O)c1sc(NC(=O)CN(C)C)nc1C	< 10%	< 10%	< 10%	< 10%	< 10%	< 10%	< 10%	< 10%	< 10%	< 10%	< 10%	< 10%	< 10%	< 10%	< 10%	< 10%	< 10%	< 10%	< 10%	< 10%	inhibition of growth at 10 µM (MDA-MB-468): < 10%; inhibition of growth at 10 µM (RPMI-8226): < 10%; inhibition of growth at 10 µM (MDA-MB-231): < 10%; inhibition of growth at 10 µM (K562): < 10%; inhibition of growth at 10 µM (SF-268): < 10%; inhibition of growth at 10 µM (SK-MEL-28): < 10%; inhibition of growth at 10 µM (PC-3): < 10%; inhibition of growth at 10 µM (OVCAR-8): < 10%; inhibition of growth at 10 µM [1]: < 10%; inhibition of growth at 10 µM (BT-549): < 10%; inhibition of growth at 10 µM (UACC-62): < 10%; inhibition of growth at 10 µM (SF-539): < 10%; inhibition of growth at 10 µM (UO-31): 14.8%; inhibition of growth at 10 µM (SK-MEL-5): < 10%
O=C(CCCl)Nc1nc(-c2ccccc2)cs1	68.2%	29.2%	51.4%	76.1%	29.3%	70.7%	68.2%	24.8%	80.4%	50%	73%	36.7%	15.8%	57.2%	78.4%	69.3%	35.7%	47.8%	55.2%	34.7%	inhibition of growth at 10 µM (CCRF-CEM): 92.7%; inhibition of growth at 10 µM (RPMI-8226): 93.1%; inhibition of growth at 10 µM (MDA-MB-231): 53.5%; inhibition of growth at 10 µM (K562): 69.3%; inhibition of growth at 10 µM (SF-268): 63%; inhibition of growth at 10 µM (SK-MEL-28): 19.4%; inhibition of growth at 10 µM (PC-3): 57.9%; inhibition of growth at 10 µM (OVCAR-8): 56.1%; inhibition of growth at 10 µM [1]: < 10%; inhibition of growth at 10 µM (BT-549): 74.5%; inhibition of growth at 10 µM (UACC-62): 39%; inhibition of growth at 10 µM (SF-539): 81.5%; inhibition of growth at 10 µM (UO-31): 83.2%; inhibition of growth at 10 µM (SK-MEL-5): 48.9%

— ChEMBL document CHEMBL2040727, “Substituted thiazoles VI. Synthesis and antitumor activity of new 2-acetamido- and 2 or 3-propanamido-thiazole analogs” (2012)
